Source: PubChem BioAssay (The Scripps Research Institute Molecular Screening Center)
Shown are actives, neighbours in structure and some others; about 1.9% of the full set was active somewhere.
CHRM5 agonist = CHRM5 agonism in calcium assay; CHO-K1 hM5 cells, Fluo-8 calcium fluorescence; 0% DMSO wells, 100% maximal acetylcholine response; activation, % at 3 µM; 360,000 tested, 0.19% active;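 active means activation above the run's mean over test compounds plus 3 SD, cut at about 23% in these data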;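 further: signal is peak over basal fluorescence ratio across the kinetic read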
M4 antag = antagonists of human muscarinic M4 receptor (CHRM4); inhibition, % at 3 µM; P08173; CHO-hM4 cells, ACh EC80, Fluo-8 calcium fluorescence; 360,000 tested, 0.73% active;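 active means inhibition above its plate's cutoff, the mean inhibition of sample wells plus 3 SD, cut at about 27% in these data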;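 further: 0% = acetylcholine EC80 with DMSO and 100% = DMSO without agonist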
Target sequence (P08173 whole entry, looked up): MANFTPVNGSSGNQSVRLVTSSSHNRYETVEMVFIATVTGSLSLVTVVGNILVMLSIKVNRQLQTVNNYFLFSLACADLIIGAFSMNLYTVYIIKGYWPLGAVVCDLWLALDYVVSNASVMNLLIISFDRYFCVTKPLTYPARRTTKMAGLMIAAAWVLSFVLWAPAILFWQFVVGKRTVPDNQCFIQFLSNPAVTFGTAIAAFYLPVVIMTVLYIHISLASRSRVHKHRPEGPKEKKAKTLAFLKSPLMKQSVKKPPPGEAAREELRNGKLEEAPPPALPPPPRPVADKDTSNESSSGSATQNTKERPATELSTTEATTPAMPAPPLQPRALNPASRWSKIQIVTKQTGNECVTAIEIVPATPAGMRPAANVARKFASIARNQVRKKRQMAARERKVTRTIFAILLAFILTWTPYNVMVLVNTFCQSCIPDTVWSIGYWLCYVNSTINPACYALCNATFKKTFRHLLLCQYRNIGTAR
M5 antag = CHRM5 antagonism in calcium assay; P08912; CHO-hM5 cells, Fluo-8 calcium fluorescence, ACh EC80; inhibition, % at 3 µM; 360,000 tested, 0.59% active;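 active means inhibition above a per-plate cutoff, the mean of that plate's test compounds plus 3 SD, cut at about 27% in these data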;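 further: 0% = acetylcholine EC80 with DMSO and 100% = DMSO without agonist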
CHRM4 agonist = agonists of human muscarinic M4 receptor (CHRM4); P08173; CHO-K1 hM4/Gqi5, Fluo-8 calcium fluorescence; vehicle 0%, full acetylcholine response 100%; activation, % at 3 µM; 360,000 tested, 0.14% active;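 active means activation above the run mean over all test wells plus 3 SD, cut at about 32% in these data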;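 further: peak over basal fluorescence ratio per well then scaled between controls; 0% = DMSO wells and 100% = acetylcholine at EC100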
CHRM4 PAM = positive allosteric modulators of human muscarinic M4 receptor. P08173. CHO-K1 hM4/Gqi5, Fluo-8 calcium fluorescence, ACh EC20; 0% = ACh EC20, 100% = maximal ACh. activation, % at 3 µM. 360,000 tested, 0.4% active. AID 624126;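 active means activation above its plate's cutoff, the mean activation of sample wells plus 3 SD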
CHRM5 PAM = CHRM5 positive allosteric modulation | P08912 | CHO-K1 hM5, Fluo-8 calcium, ACh EC20 PAM; 0% = ACh EC20, 100% = ACh EC100 | activation, % at 3 µM | 360,000 tested, 0.3% active | AID 624038;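 active means activation above the run cutoff, the mean activation of all test compounds plus 3 SD, cut at about 18% in these data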
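Test system: CHO-K1 hM5 cells / Doses: single-point, 3 µM nominal / Times: Post-acetylcholine fluorescence recording 140 s / Technique: Fluo-8 calcium fluorescence / Measure: Max/basal fluorescence ratio as % of EC20–EC100 ACh window / Benchmarks: low control EC20 acetylcholine (0%), high control EC100 acetylcholine (100%) / Replicates: one well per compound, no replicates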
An asterisk follows results filed as active.

What do the screens show for `CC1Sc2ccc(S(=O)(=O)N3CCC(C(=O)Nc4ccc(Cl)cc4)CC3)cc2NC1=O` (stereo unspecified)?
CHRM5 agonist: -0.4; M4 antag: 30.0*; M5 antag: 33.1*; CHRM4 agonist: 14.4; CHRM4 PAM: -12.2; CHRM5 PAM: -13.2

Results for CC(Oc1ccccc1)C(=O)Nc1ccc(F)c(S(=O)(=O)N2CCOCC2)c1 (stereo unspecified) ?
CHRM5 agonist: 1.8; M4 antag: -7.5; M5 antag: 3.2; CHRM4 agonist: 2.7; CHRM4 PAM: 1.9; CHRM5 PAM: -1.4

What do the screens show for `CCN(CC)CCNC(=O)c1ccc(NC(=O)c2ccc3c(c2)CCC3)cc1`?
CHRM5 agonist: -10.4; M4 antag: -15.5; M5 antag: -1.1; CHRM4 agonist: 1.4; CHRM4 PAM: -4.3; CHRM5 PAM: -2.1

What do the screens show for `CC1=C(C(=O)N(C(C)C)C(C)C)CC(CC(=O)NCc2cccc3ccccc23)C(=O)N1Cc1ccc(F)cc1` (stereo unspecified)?
CHRM5 agonist: -1.1; M4 antag: -1.8; M5 antag: -2.1; CHRM4 agonist: 0.0; CHRM4 PAM: -5.5; CHRM5 PAM: -0.2

Results for O=C(NCC[C@H]1CC[C@@H](NC(=O)C2CCC2)[C@@H](CO)O1)c1cc(Cl)cc(Cl)c1 ?
CHRM5 agonist: 1.0; M4 antag: -5.6; M5 antag: 6.4; CHRM4 agonist: 1.3; CHRM4 PAM: 4.1; CHRM5 PAM: -0.4

What do the screens show for `Brc1ccc([C@H]2C=C[C@H]3CCCN4CC[C@H]2[C@@H]3[C@]42CO2)cc1`?
CHRM5 agonist: -3.5; M4 antag: 3.5; M5 antag: -2.7; CHRM4 agonist: 1.0; CHRM4 PAM: -6.9; CHRM5 PAM: -2.8

Results for Cc1oc(-c2ccccc2Cl)nc1CS(=O)CC(=O)NCc1ccc2c(c1)OCO2 (stereo unspecified) ?
CHRM5 agonist: -0.8; M4 antag: -10.4; M5 antag: -25.9; CHRM4 agonist: 2.5; CHRM4 PAM: 3.3; CHRM5 PAM: 22.7*

Results for CN(CCN1CCOCC1)C(=O)CC1C(=O)NCCN1Cc1ccccc1C(F)(F)F (stereo unspecified) ?
CHRM5 agonist: -4.6; M4 antag: -13.5; M5 antag: 0.8; CHRM4 agonist: 0.7; CHRM4 PAM: 19.4*; CHRM5 PAM: -1.2

What do the screens show for `O=S(=O)(/C(=C\c1ccc(C(F)(F)F)cc1)c1nc2ccccc2[nH]1)c1ccccc1`?
CHRM5 agonist: 4.7; M4 antag: 44.1*; M5 antag: 13.2; CHRM4 agonist: 2.6; CHRM4 PAM: -6.8; CHRM5 PAM: 8.0

Results for CCOc1ccc(NS(=O)(=O)c2ccc(C(=O)NCC(c3ccco3)N3CCCC3)cc2)cc1 (stereo unspecified) ?
CHRM5 agonist: 12.3; M4 antag: -15.2; M5 antag: 6.5; CHRM4 agonist: 34.0*; CHRM4 PAM: -0.8; CHRM5 PAM: 4.7

What do the screens show for `O=[N+]([O-])c1ccc(CN2CCSCC2)cc1`?
CHRM5 agonist: 2.2; M4 antag: -11.6; M5 antag: -10.6; CHRM4 agonist: 1.0; CHRM4 PAM: 4.3; CHRM5 PAM: 21.5*

What do the screens show for `O=C(O)c1ccccc1C(=O)NCc1ccc2c(c1)OCO2`?
CHRM5 agonist: -4.6; M4 antag: 7.8; M5 antag: 7.3; CHRM4 agonist: 0.0; CHRM4 PAM: 3.4; CHRM5 PAM: -1.3

How did C[C@H](CO)N1C[C@H](C)[C@@H](CN(C)Cc2ccc(Cl)c(Cl)c2)Oc2c(NC(=O)Cc3ccccc3)cccc2C1=O do in these assays?
CHRM5 agonist: -3.1; M4 antag: 31.2*; M5 antag: 7.5; CHRM4 agonist: 20.6; CHRM4 PAM: -7.6; CHRM5 PAM: -28.2

How did CCCCn1c(=NC(=O)c2ccco2)c(C(=O)OCC)cc2c(=O)n3ccccc3nc21 do in these assays?
CHRM5 agonist: -8.2; M4 antag: -4.6; M5 antag: -3.5; CHRM4 agonist: 2.0; CHRM4 PAM: -3.5; CHRM5 PAM: -10.2

What do the screens show for `CC12CCC(=O)C=C1CCC1C2CCC2(C)C(c3csc(N)n3)CCC12` (stereo unspecified)?
CHRM5 agonist: -3.6; M4 antag: 46.9*; M5 antag: 18.9; CHRM4 agonist: 18.6; CHRM4 PAM: -14.9; CHRM5 PAM: -35.1

How did COc1ccc(OC)c(C2C=C(C34CC5CC(CC(C5)C3)C4)NC(=S)N2)c1 (stereo unspecified) do in these assays?
CHRM5 agonist: -2.9; M4 antag: 43.1*; M5 antag: 10.6; CHRM4 agonist: -0.6; CHRM4 PAM: -16.7; CHRM5 PAM: -11.0

What do the screens show for `CC(C)n1nc(C(=O)OCC(=O)N2CC(=O)Nc3ccccc32)c2ccccc2c1=O`?
CHRM5 agonist: 3.5; M4 antag: -16.9; M5 antag: 1.6; CHRM4 agonist: 1.8; CHRM4 PAM: 19.6*; CHRM5 PAM: 2.5

What do the screens show for `COC(=O)[C@]1(CC(C)C)N[C@H](c2ccc(-c3ccc(F)cc3)c(OC)c2)[C@@H]2C(=O)N(C)C(=O)[C@@H]21`?
CHRM5 agonist: 2.4; M4 antag: -5.8; M5 antag: 3.4; CHRM4 agonist: 3.7; CHRM4 PAM: 0.5; CHRM5 PAM: 5.6

Results for CCN(CC)c1ccc(/C=C2\SC(=O)N(C(C)C)C2=O)o1 ?
CHRM5 agonist: 0.4; M4 antag: 40.6*; M5 antag: 16.8; CHRM4 agonist: 4.0; CHRM4 PAM: -2.8; CHRM5 PAM: -1.7

Results for Cn1nnnc1NCc1cccc(Cl)c1Cl ?
CHRM5 agonist: -17.0; M4 antag: -7.5; M5 antag: 8.0; CHRM4 agonist: 1.0; CHRM4 PAM: 4.4; CHRM5 PAM: 1.2

Results for Cc1ccc(-n2ncc3c(N4CCCC4)ncnc32)c(C)c1 ?
CHRM5 agonist: 1.8; M4 antag: -1.0; M5 antag: 6.0; CHRM4 agonist: -0.2; CHRM4 PAM: 10.9; CHRM5 PAM: 0.5

What do the screens show for `CC1CN(C2CCCCC2)C(=S)N(c2ccccc2)C1=O` (stereo unspecified)?
CHRM5 agonist: 7.8; M4 antag: 8.5; M5 antag: 1.5; CHRM4 agonist: 1.4; CHRM4 PAM: 0.8; CHRM5 PAM: -6.0

How did COCCCNC(=O)C1c2ccccc2Oc2ccccc21 do in these assays?
CHRM5 agonist: -4.8; M4 antag: 2.3; M5 antag: 5.2; CHRM4 agonist: 0.3; CHRM4 PAM: -4.6; CHRM5 PAM: -4.0

How did O=C(COC(=O)c1ccc(NS(=O)(=O)c2ccc3c(c2)OCCO3)cc1)NC1CCS(=O)(=O)C1 (stereo unspecified) do in these assays?
CHRM5 agonist: -6.7; M4 antag: 1.4; M5 antag: -4.6; CHRM4 agonist: 0.3; CHRM4 PAM: -7.1; CHRM5 PAM: -4.3

How did CCOC(=O)CC1=CCc2c1ccc(OC)c2OC do in these assays?
CHRM5 agonist: -1.6; M4 antag: 6.2; M5 antag: 20.0; CHRM4 agonist: 0.1; CHRM4 PAM: -3.8; CHRM5 PAM: -4.2

What do the screens show for `COC(=O)c1ccccc1NC(=O)CSc1nc(C)cc(C)n1`?
CHRM5 agonist: 3.7; M4 antag: -8.2; M5 antag: -17.9; CHRM4 agonist: 0.9; CHRM4 PAM: -3.1; CHRM5 PAM: 12.2

How did COc1ccc(C(=O)COC(=O)CCN=C2NS(=O)(=O)c3ccccc32)c(OC)c1 do in these assays?
CHRM5 agonist: -2.8; M4 antag: -11.9; M5 antag: -0.7; CHRM4 agonist: 0.0; CHRM4 PAM: -5.6; CHRM5 PAM: -6.5
